Hits are enriched below; roughly 4% of the tested compounds scored in any of these assays.
TAAR1 ag: human TAAR1 agonists, primary screen, Fluo-8 calcium fluorescence, CHO RD-HGA16 cells | Trace amine-associated receptor 1 (Homo sapiens), Q96RJ0 | vehicle wells 0%, saturating PEA agonist 100% | activation, % at 3 µM | 360,000 compounds, 0.99% hits;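 active means activation above the mean activation of all test compounds in the run plus 3 SD, cut at about 38% in these data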
Target sequence (Q96RJ0 whole entry, looked up): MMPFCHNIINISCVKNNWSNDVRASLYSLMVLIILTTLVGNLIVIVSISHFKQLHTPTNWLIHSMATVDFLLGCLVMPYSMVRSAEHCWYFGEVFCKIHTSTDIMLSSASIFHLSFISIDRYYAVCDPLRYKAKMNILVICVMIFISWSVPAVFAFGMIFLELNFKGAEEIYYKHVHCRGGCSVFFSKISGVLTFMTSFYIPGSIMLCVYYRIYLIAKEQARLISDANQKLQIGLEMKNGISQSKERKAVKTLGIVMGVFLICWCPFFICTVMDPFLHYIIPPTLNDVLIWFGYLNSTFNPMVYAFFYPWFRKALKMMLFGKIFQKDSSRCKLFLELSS
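Repeats: no replicates (n 1) | Material: CHO-derived RD-HGA16 cells with stable Gα16 and human TAAR1 | Technique: Kinetic Fluo-8 calcium fluorescence | Schedule: 17-24 h seeding, 75 min 37 °C dye, 30 min RT | Evaluation: % activation from peak over basal fluorescence ratio, DMSO-to-PEA scaled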
GPR7 antagonist: GPR7 receptor antagonists, primary screen, cell-based, fluorescence, single concentration; Neuropeptides B/W receptor type 1 (Homo sapiens), P48145; GPR7-expressing cells, fluorescence antagonist assay; inhibition, % at 4.4 µM; 290,000 compounds, 1.1% hits; in the data active means inhibition above about 16%, passing the limit was not always enough;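 further: cells stimulated with the agonist NPW; 0% = agonist with vehicle and 100% = vehicle without agonist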
Target sequence (P48145 whole entry, looked up): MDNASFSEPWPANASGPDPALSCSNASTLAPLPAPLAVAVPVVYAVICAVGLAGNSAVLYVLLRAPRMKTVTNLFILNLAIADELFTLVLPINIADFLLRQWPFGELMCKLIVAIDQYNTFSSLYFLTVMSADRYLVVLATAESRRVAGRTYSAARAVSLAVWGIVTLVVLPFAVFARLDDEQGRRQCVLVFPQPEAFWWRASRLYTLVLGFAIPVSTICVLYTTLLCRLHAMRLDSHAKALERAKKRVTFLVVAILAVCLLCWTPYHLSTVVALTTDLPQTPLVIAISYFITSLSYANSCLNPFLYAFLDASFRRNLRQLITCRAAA
MPTP block: mitochondrial permeability transition pore inhibitors, primary screen, biochemical, isolated mouse mitochondria, absorbance | Ca2+ swelling absorbance, 30 min | inhibition, % at 10 µM | 360,000 compounds, 1.4% hits | AID 602449, 2012;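 active means inhibition of 50% or more, scaled per plate between neutral and stimulator controls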;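 further: 0% = DMSO wells given calcium and 100% = 1 mM EGTA wells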
TAAR1 antag: human TAAR1 antagonists, primary screen, Fluo-8 calcium fluorescence, CHO RD-HGA16 cells; Trace amine-associated receptor 1 (Homo sapiens), Q96RJ0; antagonist; inhibition, % at 3 µM; 360,000 compounds, 1.5% hits; AID 624466, 2012;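 active means inhibition above a per-plate cutoff, the mean inhibition of test compounds on that plate plus 3 SD, cut at about 49% in these data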;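 further: 0% = DMSO plus EC80 beta-PEA response and 100% = DMSO alone without agonist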
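Material: RD-HGA16 CHO cells with stable hTAAR1 and Gα16; Dosing: single nominal final test compound concentration of 3 µM; Schedule: seeding 17-24 h prior, 75-min 37 °C, 30-min RT dye loading; Detection: kinetic Fluo-8 calcium fluorescence measurement; Measure: % inhibition from peak post-agonist over basal fluorescence ratio; Benchmarks: vehicle and agonist controls.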
DAGLB inhibitor: DAGLB lipase inhibitors, primary screen, biochemical, fluorescence, HTS | HEK293T DAGLB membrane lysate, EnzChek fluorogenic substrate | inhibition, % at 5.17 µM | 340,000 compounds, 0.059% hits | AID 504411, 2011; in the data active means inhibition above about 34%;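 further: 0% = enzyme with vehicle and 100% = wells lacking enzyme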
GPR7 antag conf: GPR7 receptor antagonists, confirmation, cell-based, fluorescence, single concentration; AID 1952, 2009; shares compounds with GPR7 antagonist; GPR7-expressing cells, calcium fluorescence antagonist mode; inhibition, % at 4.4 µM; 2,400 compounds, 52% hits; in the data active means inhibition above about 24%;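 further: stimulated with the GPR7 agonist NPW; 0% = agonist plus vehicle and 100% = vehicle alone without agonist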
MCHR1 antag: MCHR1 antagonists in cells, counter-screen for GPR7 antagonist project, cell-based, fluorescence, human; shares compounds with GPR7 antagonist; MCHR1-expressing cells, fluorescence antagonist assay; inhibition, % at 4.4 µM; 2,400 compounds, 62% hits; AID 2148, 2009;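 further: 0% = vehicle with agonist and 100% = vehicle without agonist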
Rh123 counter: fluorescence retest of MPTP screen hits in isolated mitochondria, single concentration | 5,000 compounds, 78% hits | AID 624504, 2012 | membrane potential, Rhodamine 123 fluorescence | inhibition, % at 10 µM | shares compounds with MPTP block;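 further: 0% = DMSO vehicle and 100% = positive control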
* = called active by the depositor. Unless noted, no stated cut-off is given here; in the data, active means inhibition above about 22%; inactive means the rest.

Screening N#CCCn1cc(C(=O)Nc2ccc([N+](=O)[O-])cc2)c(-c2ccc3c(c2)OCCO3)n1 returned TAAR1 ag 1.7, GPR7 antagonist 25.0*, MPTP block 1.1, TAAR1 antag -3.8, DAGLB inhibitor -3.2, GPR7 antag conf 0.7 and MCHR1 antag 12.8.
CCc1ccccc1NC(=O)CNC1CCCCC1 was read as TAAR1 ag 6.9, GPR7 antagonist 25.3*, MPTP block -1.3, TAAR1 antag 6.7, DAGLB inhibitor -0.7, GPR7 antag conf -0.3 and MCHR1 antag 6.6.
`CCOc1cc2c(cc1OCC)-n1cccc1C(c1ccc(C)cc1C)NC2` (stereo not drawn) gave TAAR1 ag 7.6, GPR7 antagonist 37.9*, MPTP block 1.0, TAAR1 antag -8.2, DAGLB inhibitor -1.3, GPR7 antag conf 19.4 and MCHR1 antag 23.1*.
`O=c1[nH]c(=O)n(-c2ccccc2)c(O)c1/C=C/C=Nc1ccccc1` gave TAAR1 ag 13.4, GPR7 antagonist -9.7, MPTP block 3.6, TAAR1 antag 6.4 and DAGLB inhibitor -22.2.
For Cc1ccc(N2Cc3ccccc3-n3nncc3C2)cc1 the results were TAAR1 ag -0.2 and TAAR1 antag -15.8.
Screening CCN1/C(=C\C=C\C2=[N+](CC)c3ccccc3C2(C)C)C(C)(C)c2ccccc21 returned GPR7 antagonist 98.2*, MPTP block active, DAGLB inhibitor -63.3, GPR7 antag conf 102.7*, MCHR1 antag 105.5* and Rh123 counter 83.8*.
For CN(C)C1(CNC(=O)Nc2ccc(Cl)c(Cl)c2)CCCCC1 the results were TAAR1 ag 37.0, GPR7 antagonist 30.3*, MPTP block 0.6, TAAR1 antag 22.6, DAGLB inhibitor -0.8, GPR7 antag conf 42.9* and MCHR1 antag 47.1*.
`CCOC(=O)CNC(=O)N1Cc2cc(Br)ccc2-n2nncc2C1` gave TAAR1 ag -0.5 and TAAR1 antag 4.4.
`CCOc1ccc(-c2cc(C)[n+](CCO)c(-c3ccc(OCC)cc3)c2)cc1` gave TAAR1 ag 1.2, GPR7 antagonist -1.8, MPTP block -0.7, TAAR1 antag 14.4 and DAGLB inhibitor 1.4.
CCOc1ccc(N=Cc2c(O)n(-c3cc(C)cc(C)c3)c(=O)[nH]c2=O)cc1 was read as TAAR1 ag 0.5, GPR7 antagonist 24.1*, MPTP block 8.3, TAAR1 antag -20.8, DAGLB inhibitor 3.2, GPR7 antag conf -4.2 and MCHR1 antag 6.9.
CC(Cc1ccc(O)cc1)NCC(O)c1cc(O)cc(O)c1 (stereo not drawn) was read as TAAR1 ag 0.9, TAAR1 antag -19.6 and DAGLB inhibitor 2.9.
`O=C(NCCN1CCOCC1)c1ccc(Cl)nc1` gave TAAR1 ag 2.7, GPR7 antagonist 0.9, MPTP block 0.9, TAAR1 antag -22.2 and DAGLB inhibitor 0.5.
CCOc1cccc(CNCCc2c(C)[nH]c3ccc(OC(F)(F)F)cc23)c1O was read as TAAR1 ag 54.7*, GPR7 antagonist 53.4*, MPTP block 80.2*, TAAR1 antag 49.0*, DAGLB inhibitor -1.7, GPR7 antag conf 84.2*, MCHR1 antag 95.1* and Rh123 counter 78.7*.
For CC(=O)c1cn(CC(=O)NCCc2c[nH]c3ccccc23)c2ccccc12 the results were TAAR1 ag 11.1, GPR7 antagonist 25.1*, MPTP block 0.2, TAAR1 antag 19.3, DAGLB inhibitor -10.9, GPR7 antag conf 2.9 and MCHR1 antag 51.4*.
For Cc1cccc(OCC(=O)N2CCN(Cc3ccc([N+](=O)[O-])cc3)CC2)c1 the results were TAAR1 ag -0.4, GPR7 antagonist 13.3, MPTP block 0.6, TAAR1 antag 0.5 and DAGLB inhibitor -2.6.
CCC1(CC)C(=O)NC(=NCCc2c[nH]c3ccccc23)NC1=O was read as TAAR1 ag 6.6, GPR7 antagonist 27.8*, MPTP block 1.0, TAAR1 antag -3.9, DAGLB inhibitor -1.8, GPR7 antag conf -3.2 and MCHR1 antag 7.4.
Screening CC(=O)OC1C(O)C(C)OC(OC2C(OC(=O)C3CCC4C(C3)OC3(CC(OC(=O)/C=C/c5ccccc5)C(C)CO3)C43CO3)OC(C)C(O)C2OC(C)=O)C1O (stereo not drawn) returned TAAR1 ag 1.4, MPTP block -0.8, TAAR1 antag 7.7 and DAGLB inhibitor -2.1.
Screening O=c1[nH]c2ccccc2n1CCCN1CCC(n2c(=O)[nH]c3cc(Cl)ccc32)CC1 returned TAAR1 ag 2.7, GPR7 antagonist -8.8, MPTP block 0.3, TAAR1 antag -2.4 and DAGLB inhibitor 1.9.
For COc1cc(C)c(CNCCc2c[nH]c3ccccc23)cc1C the results were TAAR1 ag 19.1, GPR7 antagonist 38.4*, MPTP block 3.3, TAAR1 antag 20.2, DAGLB inhibitor 4.7, GPR7 antag conf 21.9 and MCHR1 antag 55.5*.
For CC/C(=N\NC(=O)c1ccccc1Cl)c1c(O)n(C2CCCCC2)c(=O)[nH]c1=O the results were TAAR1 ag -3.9, GPR7 antagonist 35.5*, MPTP block 0.2, TAAR1 antag -29.3, DAGLB inhibitor 13.4, GPR7 antag conf -0.3 and MCHR1 antag 6.4.
CCn1cc(C=C2C(=O)N(C)C(=O)N(C)C2=O)c2ccccc21 was read as TAAR1 ag -0.7, GPR7 antagonist 31.6*, MPTP block 0.4, TAAR1 antag 2.9, DAGLB inhibitor -2.1, GPR7 antag conf -8.1 and MCHR1 antag 8.7.
`CC(OC(=O)c1cn(C)c2ccccc12)C(=O)N1CCCC1` (stereo not drawn) gave TAAR1 ag 1.1, MPTP block -0.8, TAAR1 antag 8.5 and DAGLB inhibitor -10.7.
O=C(Cc1ccc([N+](=O)[O-])cc1)N1CCN(Cc2ccc3c(c2)OCO3)CC1 was read as TAAR1 ag 0.6, GPR7 antagonist -4.7, MPTP block 6.0 and TAAR1 antag -12.7.
For CN(c1ccccc1)P(=O)(N1CC1)N1CC1 the results were TAAR1 ag 1.5, MPTP block -0.2, TAAR1 antag -5.9 and DAGLB inhibitor -1.0.
